Test results: publication PMC6718200 (Bioorganic & medicinal chemistry, 2018)
pKd: −log10 of the molar value.

How the values were obtained:
HT29 [1] = assay: Cell cycle analysis by flow cytometry; format: cell-based, human; conditions: HT29, 0, 25, 50, 75 μM, 48 h
Procedure, shortened: (§1)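 Cells were cultured in 10% FBS at 37 °C and 5% CO2 (HT29 in McCoy's 5a, SW620 in high-glucose DMEM). At 80% confluence they were seeded into 6-well plates and exposed to the test compound at 0, 25, 50 or 75 μM for 48 h. Cells were washed in cold PBS and fixed in 70% ethanol at 4 °C for 24 h. They were stained with PI plus RNase A for 30 min at 37 °C in the dark, then analysed by flow cytometry. Three independent experiments.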

HT29 [2] = assay: Colony formation assay; format: cell-based, human; conditions: HT29, exposure for two weeks
SW620 [3] = assay: Apoptosis assessment, PI/annexin V-FITC flow cytometry; format: cell-based, human; conditions: SW620, 0, 25, 50, 75 μM, 48 h
Procedure, shortened: (§2)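 Cells were grown in 10% FBS medium at 37 °C and 5% CO2: HT29 in McCoy's 5a, SW620 in high-glucose DMEM. They were treated with the test compound at 0, 25, 50 or 75 μM for 48 h. Attached and floating cells were pooled, washed twice in cold PBS and stained with annexin V-FITC/PI for 15 min at room temperature. The apoptotic fraction was read by flow cytometry. Three independent experiments, mean ± SD, two-tailed t-test.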

FHC cell lines = assay: MTT assay, growth inhibition in immortalized colorectal cells; format: cell-based; conditions: Homo sapiens, read-out: GI50 FHC
Procedure, shortened: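 MTT format: 3 × 10³ cells per well, 24 h pre-incubation, then test compound at 0–200 μM (final, from DMSO stocks) for 12, 24, 48 or 72 h. MTT at 0.5 mg/mL final for 4 h; formazan dissolved in DMSO; A570. GI50 was fitted from growth-inhibition curves, three independent experiments in sextuplicate.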

HT29 [4] = assay: Apoptosis assessment, PI/annexin V-FITC flow cytometry; format: cell-based, human; conditions: HT29, 0, 25, 50, 75 μM, 48 h
Procedure, shortened: as §2

97-kinase panel = 97-kinase panel screen; format: binding; conditions: read-out: Kd, all tested kinases
SW620 [5] = assay: BrdU assay; format: cell-based, human; conditions: SW620, 0, 25, 50, 75 μM, 48 h
Procedure, shortened: (§3)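 Cells at 80% confluence were seeded at 20,000 per well and exposed to test compound at 0, 25, 50 and 75 μM for 48 h. They were pulsed with 10 μM BrdU for 2 h, fixed in paraformaldehyde, treated with 2 M HCl for 30 min, and blocked with 10% goat serum for 30 min at 37 °C. Staining used rat anti-BrdU (1:2000, overnight, 4 °C), then […] (1:2000, 120 min, RT), then DAPI at 300 nM. The % BrdU-positive cells was scored by fluorescence microscopy. Three independent experiments; mean ± SD.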

HT29 [6] = assay: Western blotting analysis; format: cell-based, human; conditions: HT29, 0, 25, 50, 75 μM, 48 h
Procedure, shortened: (§4)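 Cells were treated with test compound at 0, 25, 50 and 75 μM for 48 h and lysed in RIPA with protease and phosphatase inhibitors; protein was quantified by BCA. 50 µg lysate was run on 8–15% SDS-PAGE and transferred to PVDF. Blocking was 5% BSA/TBST for 2 h at RT; primary antibodies overnight at 4 °C; HRP secondary 1:10000 for 1 h. Detection by ECL, with tubulin as loading control and densitometry. Three independent experiments; mean ± SD.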

HT29 [7] = assay: BrdU assay; format: cell-based, human; conditions: HT29, 0, 25, 50, 75 μM, 48 h
Procedure, shortened: as §3

SW620 [8] = assay: Cell cycle analysis by flow cytometry; format: cell-based, human; conditions: SW620, 0, 25, 50, 75 μM, 48 h
Procedure, shortened: as §1

SW620 [9] = assay: Western blotting analysis; format: cell-based, human; conditions: SW620, 0, 25, 50, 75 μM, 48 h
Procedure, shortened: as §4

SW620 [10] = assay: Hoechst 33342 staining; format: cell-based, human; conditions: SW620, 0, 25, 50, 75 μM, 48 h
Procedure, shortened: (§5)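 Chromatin-condensation assay. HT29 (McCoy's 5a) and SW620 (high-glucose DMEM), each with 10% FBS, were seeded into 24-well plates. They were treated with the test compound at 0, 25, 50 or 75 μM for 48 h, then fixed in 4% paraformaldehyde for 20 min and washed with PBS. Cells were stained with Hoechst 33342 for 15 min at 37 °C. Condensed-chromatin apoptotic cells were scored by fluorescence microscopy.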

SW620 [11] = assay: Colony formation assay; format: cell-based, human; conditions: SW620, exposure for two weeks
HT29 [12] = assay: Hoechst 33342 staining; format: cell-based, human; conditions: HT29, 0, 25, 50, 75 μM, 48 h
Procedure, shortened: as §5

CC(C)CN(C(=O)c1cccnc1)c1c2ccccc2c(=O)n2c1[nH]c1ccccc12 [Compound 7g]
average G2/M proportion (HT29 [1]): increased in a concentration-dependent manner
colony size and numbers (HT29 [2]): dramatically reduced
percentage of cells undergoing apoptosis (SW620 [3]): increased in a concentration-dependent manner
GI50 (FHC cell lines): > 200 µM
percentage of cells undergoing apoptosis (HT29 [4]): increased in a concentration-dependent manner
pKd (97-kinase panel): < 5.30
proliferation (BrdU immunofluorescence) (SW620 [5]): inhibited the proliferation
BCL-2 protein level (HT29 [6]): decreased
CDK1 level (HT29 [6]): decreased
MCL-1 protein level (HT29 [6]): decreased
PARP activation (HT29 [6]): significantly increased
PTEN level (HT29 [6]): increase in a concentration-dependent manner
cyclin B1 level (HT29 [6]): decreased
p21 level (HT29 [6]): increased
p53 level (HT29 [6]): increased
p-4E-BP1 level (HT29 [6]): decreased
p-AKT level (HT29 [6]): decreased
p-mTOR level (HT29 [6]): decreased
total expression levels of AKT, mTOR and 4E-BP1 (HT29 [6]): hadn’t effect
proliferation (BrdU immunofluorescence) (HT29 [7]): inhibited the proliferation
average G2/M proportion (SW620 [8]): increased in a concentration-dependent manner
BCL-2 protein level (SW620 [9]): decreased
CDK1 level (SW620 [9]): decreased
MCL-1 protein level (SW620 [9]): decreased
PARP activation (SW620 [9]): significantly increased
PTEN level (SW620 [9]): increase in a concentration-dependent manner
cyclin B1 level (SW620 [9]): decreased
p21 level (SW620 [9]): increased
p53 level (SW620 [9]): increased
p-4E-BP1 level (SW620 [9]): decreased
p-AKT level (SW620 [9]): decreased
p-mTOR level (SW620 [9]): decreased
total expression levels of AKT, mTOR and 4E-BP1 (SW620 [9]): hadn’t effect
number of apoptosis bodies (SW620 [10]): increased in a concentration-dependent manner
colony size and numbers (SW620 [11]): dramatically reduced
number of apoptosis bodies (HT29 [12]): increased in a concentration-dependent manner
